Laboratory results: ChEMBL document CHEMBL4422671, “New Quinolylnitrones for Stroke Therapy: Antioxidant and Neuroprotective ( Z)- N- tert-Butyl-1-(2-chloro-6-methoxyquinolin-3-yl)methanimine Oxide as a New Lead-Compound for Ischemic Stroke Treatment” (J Med Chem, 2019)
One block for each compound: values may come before it. Active and inactive are the calls of the source. The rule behind the calls is not given here.

Legend:
[1] = tested on: Primary neuron; assay: Neuroprotective activity against oxygen-glucose deprivation-induced cell death in Sprague-Dawley rat primary neuronal cells assessed as cell viability at 1 to 100 uM treated at onset of recovery period and measured at 24 hrs of recovery by MTT assay relative to control; format: functional, cell-based
Summary of the method: (§1)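 Rat cortical neurons from E16–17 Sprague-Dawley embryos, used at 6–7 days in serum-free medium. OGD: glucose-free medium bubbled with 95% N2/5% CO2, <0.1% O2, 6.5% CO2, 37 °C, 4 h. Compound added at start of 24 h normoxic recovery. Viability by MTT (0.2 mg/mL, 1.5 h), lysis with HCl/SDS, read at 595/690 nm, relative to 100% control. Four to eight culture batches, each in quadruplicate.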

[2] = tested on: Rattus norvegicus; assay: Antiinflammatory activity in Fisher 344 rat model of carrageenan-induced edema assessed as inhibition of carrageenan-induced paw edema at 0.01 mmol/kg, ip dosed simultaneously with carrageenan injection relative to control; format: functional; conditions: Fisher 344, ip
Summary of the method: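 Fisher 344 rats (150–200 g), both sexes. Edema was induced by intradermal injection of 0.1 mL 2% carrageenan in water into the right hind paw. Compound was suspended in water with a few drops of Tween 80. Rats were euthanized 3.5 h later. The injected-minus-uninjected paw weight difference was compared with water or Tween-water controls as % inhibition. Mean of two experiments, n = 6 each.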

[3] = tested on: Primary neuron; assay: Neuroprotective activity against oxygen-glucose deprivation-induced cell death in Sprague-Dawley rat primary neuronal cells assessed as cell viability at 1 to 250 uM treated at onset of recovery period and measured at 24 hrs of recovery by MTT assay relative to control; format: functional, cell-based; summary of the method: as §1
[4] = tested on: Primary neuron; assay: Neuroprotective activity against oxygen-glucose deprivation-induced cell death in Sprague-Dawley rat primary neuronal cells assessed as cell viability at 1 to 10 uM treated at onset of recovery period and measured at 24 hrs of recovery by MTT assay relative to control; format: functional, cell-based; summary of the method: as §1
[5] = Antioxidant activity assessed as hydroxyl radical scavenging activity at 0.1 mM measured after 30 mins; format: functional
Summary of the method: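 Hydroxyl radicals from Fe3+/ascorbic acid: EDTA 0.1 mM, Fe3+ 167 μM, DMSO 33 mM, compound 0.1 mM and ascorbic acid 10 mM in 50 mM phosphate buffer pH 7.4. Incubated 37 °C for 30 min, stopped with 17% w/v TCA. Read-out is inhibition of formaldehyde formation, given as % scavenging. Trolox as reference.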

[6] = Antioxidant activity assessed as superoxide anion scavenging activity at 0.1 mM pH 7.4 after 10 mins by NBT assay; format: functional
Summary of the method: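 Superoxide generated by xanthine/xanthine oxidase (0.07 U/mL) in 0.1 M phosphate buffer pH 7.4 containing NBT and compound at 0.1 mM final. After 10 min at rt, absorbance read at 560 nm. Caffeic acid as standard.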

[7] = Antiinflammatory activity assessed as NO release at 100 uM after 60 mins in presence of L-cysteine by Griess reagent-based relative to control; format: functional
Summary of the method: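 NO-release test: compound at 100 μM final (from DMSO) in 50 mM phosphate buffer pH 7.4 containing 1 mM L-cysteine, 60 min at 37 °C. Reaction mixture then treated with Griess reagent, left 10 min at rt, absorbance read at 540 nm. Sodium nitroprusside as standard. Mean of three to four determinations.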

[8] = Antioxidant activity assessed as ABTS radical cation scavenging activity by measuring trolox equivalents at 10 uL after 1 min; format: functional
Summary of the method: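 ABTS radical cation made from 2 mM aqueous ABTS plus 0.17 mM potassium persulfate in 20 mM phosphate buffer pH 7.4, kept 12–16 h dark at rt. Diluted with ethanol to A734 0.70, then mixed with 10 μL compound from 10 mM stock. Absorbance read at rt 1 min after mixing. Trolox as standard.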

[9] = Antioxidant activity assessed as DPPH free radical scavenging activity at 0.1 mM measured after 20 to 60 mins; format: functional
Summary of the method: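 DPPH 0.1 mM in absolute ethanol with compound at 0.1 mM final (from DMSO). Absorbance at 517 nm recorded after 20 and 60 min at rt. NDGA as standard.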

[10] = target: Lipoxygenase (Glycine max, UniProt Q39829); assay: Inhibition of soybean lipoxygenase using sodium linoleate as substrate by UV-based analysis
Summary of the method: (§2)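 Soybean lipoxygenase (enzyme 1/9 ×10⁻⁴ w/v in saline) incubated at rt with 0.1 mM sodium linoleate and compound in DMSO, at several concentrations from 1 to 100 µM diluted from 10 mM stock. Conversion to 13-hydroperoxylinoleic acid recorded at 234 nm; IC50 derived. NDGA as reference inhibitor.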

[11] = tested on: Primary neuron; assay: Neuroprotective activity against oxygen-glucose deprivation-induced cell death in Sprague-Dawley rat primary neuronal cells assessed as cell viability at 0.3 to 100 uM treated at onset of recovery period and measured at 24 hrs of recovery by MTT assay relative to control; format: functional, cell-based; summary of the method: as §1
[12] = Antioxidant activity assessed as inhibition of linoleic acid peroxidation activity at 10 uL; format: functional; design: scale not given: the % may be the effect or the level left
Summary of the method: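 AAPH-initiated peroxidation of sodium linoleate dispersion (16 mM, 10 μL) in 0.05 M phosphate buffer pH 7.4 at 37 °C under air. Initiator was 50 μL of 40 mM AAPH, with 10 μL compound added. Conjugated diene hydroperoxide followed at 234 nm. Trolox as reference.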

[13] = tested on: Primary neuron; assay: Neuroprotective activity against oxygen-glucose deprivation-induced cell death in Sprague-Dawley rat primary neuronal cells assessed as cell viability at 0.5 to 10 uM treated at onset of recovery period and measured at 24 hrs of recovery by MTT assay relative to control; format: functional, cell-based; summary of the method: as §1
[14] = Neuroprotective activity against oxygen-glucose deprivation-induced cell death in Sprague-Dawley rat primary neuronal cells assessed as cell viability at 100 uM treated at onset of recovery period and measured at 24 hrs of recovery by MTT assay relative to control; format: functional; conditions: Primary neuron, read-out: Activity; summary of the method: as §1
[15] = Neuroprotective activity against oxygen-glucose deprivation-induced cell death in Sprague-Dawley rat primary neuronal cells assessed as cell viability at 250 uM treated at onset of recovery period and measured at 24 hrs of recovery by MTT assay relative to control; format: functional; conditions: Primary neuron, read-out: Activity; summary of the method: as §1
[16] = Neuroprotective activity against oxygen-glucose deprivation-induced cell death in Sprague-Dawley rat primary neuronal cells assessed as cell viability at 50 uM treated at onset of recovery period and measured at 24 hrs of recovery by MTT assay relative to control; format: functional; conditions: Primary neuron, read-out: Activity; summary of the method: as §1
[17] = Neuroprotective activity against oxygen-glucose deprivation-induced cell death in Sprague-Dawley rat primary neuronal cells assessed as cell viability at 10 uM treated at onset of recovery period and measured at 24 hrs of recovery by MTT assay relative to control; format: functional; conditions: Primary neuron, read-out: Activity; summary of the method: as §1
[18] = tested on: Primary neuron; assay: Neuroprotective activity against oxygen-glucose deprivation-induced cell death in Sprague-Dawley rat primary neuronal cells assessed as cell viability at 0.5 to 250 uM treated at onset of recovery period and measured at 24 hrs of recovery by MTT assay relative to control; format: functional, cell-based; summary of the method: as §1
[19] = target: Lipoxygenase (Glycine max) (UniProt Q39829); assay: Inhibition of soybean lipoxygenase at 1 to 100 uM using sodium linoleate as substrate by UV-based analysis relative to control; summary of the method: as §2
[20] = tested on: Mus musculus; assay: Neuroprotective activity in C57BL/6 mouse model of transient middle cerebral artery occlusion-induced ttransient focal cerebral ischemia assessed decrease in size of ischemic lesion at 40 mg/kg, ip measured after 48 hrs post dose relative to control; format: functional, organism-based
[21] = tested on: Mus musculus; assay: (§3) Neuroprotective activity in C57BL/6 mouse model of ischemia-induced cerebral ischemia model assessed as reduction in apoptosis in cortical region at 40 mg/kg, ip administered at onset of reperfusion period and measured at 5 days reperfusion post ischemia by TUNNEL assay relative to control; format: functional, organism-based
[22] = tested on: Mus musculus; assay: (§4) Neuroprotective activity in C57BL/6 mouse model of ischemia-induced cerebral ischemia model assessed as reduction in apoptosis in hippocampal CA1 region at 40 mg/kg, ip administered at onset of reperfusion period and measured at 5 days reperfusion post ischemia by TUNNEL assay relative to control; format: functional, organism-based
[23] = tested on: Mus musculus; assay: Neuroprotective activity in C57BL/6 mouse model of ischemia-induced cerebral ischemia model assessed reduction in neurodeficit score at 40 mg/kg, ip administered at onset of reperfusion period and measured at 5 days reperfusion post ischemia; format: functional, organism-based
[24] = tested on: Mus musculus; assay: Neuroprotective activity in C57BL/6 mouse model of transient middle cerebral artery occlusion-induced ttransient focal cerebral ischemia assessed decrease in motor deficit by measuring improvement in grip strength at 40 mg/kg, ip measured after 48 hrs post dose by grip strength Test; format: functional; design: scale not given: the % may be the effect or the level left
[25] = tested on: Mus musculus; assay: as §4, with “assessed” for “assessed as”, “neuronal cell death” for “apoptosis”, “Fluoro-Jade-staining” for “TUNNEL”, “assay based” for “assay”; format: functional, organism-based
[26] = tested on: Mus musculus; assay: as §3, with “assessed” for “assessed as”, “neuronal cell death” for “apoptosis”, “Fluoro-Jade-staining” for “TUNNEL”, “assay based” for “assay”; format: functional, organism-based

SMILES: CC(C)(C)/[N+]([O-])=C/c1cc2ccccc2n2nnnc12
Activity [1]: inactive

SMILES: COc1ccc2nc(Cl)c(C=O)cc2c1
Activity [1]: inactive

SMILES: COc1ccc2c(c1)c(CC(=O)O)c(C)n2C(=O)c1ccc(Cl)cc1 [INDOMETHACIN]
inhibition in vivo at 10 µmol/kg [2]: 47%

SMILES: Cc1ccc2nc(O)c(/C=[N+](\[O-])C(C)(C)C)cc2c1
Activity [3]: Active

SMILES: CNc1nc2ccc(C)cc2cc1/C=[N+](\[O-])Cc1ccccc1
Activity [4]: inactive

IC50 [10]: 100 µM
SMILES: COc1ccc2nc(Cl)c(/C=[N+](\[O-])Cc3ccccc3)cc2c1
Activity [5]: 65%
Activity [6]: 18%
Activity [7]: 12.5%
Activity [8]: inactive
Activity [9]: 3%
Activity [11]: inactive
Activity [12]: 100%

SMILES: [O-]/[N+](=C\c1cc2cc(Cl)ccc2nc1Cl)Cc1ccccc1
Activity [3]: inactive

SMILES: Cc1ccc2nc(Cl)c(/C=N/OCc3ccccc3)cc2c1
Activity [13]: inactive

SMILES: COc1ccc2cc(/C=[N+](\[O-])Cc3ccccc3)c(Cl)nc2c1
Activity [1]: inactive

SMILES: [O-]/[N+](=C\c1cc2cc(O)ccc2nc1Cl)Cc1ccccc1
Activity [3]: inactive

IC50 [10]: 32.5 µM
SMILES: CC(C)(C)/[N+]([O-])=C/c1cc2ccccc2nc1Cl
Activity [5]: 97%
Activity [6]: 16%
Activity [7]: 7.5%
Activity [1]: inactive
Activity [8]: inactive
Activity [9]: 7%
Activity [12]: inactive

IC50 [10]: 36.5 µM
SMILES: CC(C)(C)/[N+]([O-])=C/c1cc2ccccc2nc1O
viability at 100 µM [14]: 48.8%
Activity [5]: 99%
Activity [6]: 23%
Activity [8]: 6%
Activity [9]: inactive
viability at 250 µM [15]: 55%
Activity [12]: 100%

SMILES: Cc1ccc2nc(Cl)c(/C=N/C(C)(C)C)cc2c1
Activity [3]: inactive

SMILES: Cc1ccc2nc(Cl)c(/C=N/N)cc2c1
Activity [3]: inactive

SMILES: COc1ccc(OC)c2nc(Cl)c(/C=[N+](\[O-])Cc3ccccc3)cc12
Activity [1]: inactive

SMILES: COc1nc2ccc(C)cc2cc1/C=[N+](\[O-])Cc1ccccc1
Activity [1]: inactive

SMILES: Cc1ccc2nc(Cl)c(/C=[N+](\[O-])Cc3ccccc3)cc2c1
viability at 50 µM [16]: 56.8%
viability at 10 µM [17]: 55.4%

SMILES: Cc1ccc2nc(Cl)c(/C=N/O)cc2c1
Activity [18]: inactive

SMILES: Cc1ccc2ncc(/C=[N+](\[O-])Cc3ccccc3)cc2c1
Activity [3]: Active

SMILES: Cc1ccc2nc(Cl)c(/C=N/Cc3ccccc3)cc2c1
Activity [18]: inactive

SMILES: COc1nc2ccccc2cc1/C=[N+](\[O-])Cc1ccccc1
Activity [1]: inactive

SMILES: [O-]/[N+](=C\c1cc2ccccc2nc1Cl)Cc1ccccc1
Activity [1]: inactive

SMILES: CC(Cc1ccc(O)c(O)c1)C(C)Cc1ccc(O)c(O)c1 (stereo unspecified) [NORDIHYDROGUAIARETIC ACID]
Activity [9]: 93%

SMILES: Cc1c(C)c2c(c(C)c1O)CCC(C)(C(=O)O)O2 (stereo unspecified)
Activity [5]: 73%
Activity [8]: 91%
Activity [12]: 88%

SMILES: Cc1ccc2nc(N(C)C)c(/C=[N+](\[O-])Cc3ccccc3)cc2c1
Activity [3]: Active

SMILES: O=C(O)/C=C/c1ccc(O)c(O)c1
Activity [6]: 15%

SMILES: Cc1ccc2nc(O)c(/C=[N+](\[O-])Cc3ccccc3)cc2c1
Activity [3]: Active

SMILES: Cc1ccc2nc(Cl)c(/C=[N+](\[O-])c3ccccc3)cc2c1
Activity [3]: inactive

inhibition [19]: 26%
SMILES: COc1ccc2nc(Cl)c(/C=[N+](/C)[O-])cc2c1
Activity [5]: 100%
Activity [6]: 29%
Activity [7]: 11%
Activity [8]: inactive
Activity [3]: inactive
Activity [9]: inactive
Activity [12]: 100%

SMILES: Cc1ccc2nc(Cl)c(/C=N/NCc3ccccc3)cc2c1
Activity [3]: inactive

IC50 [10]: 57.5 µM
SMILES: CC(C)(C)/[N+]([O-])=C/c1ccc(S(=O)(=O)[O-])cc1S(=O)(=O)[O-].[Na+].[Na+]
Activity [20]: inactive
Activity [5]: 94%
Activity [6]: inactive
Activity [7]: 1%
Activity [21]: inactive
Activity [22]: inactive
Activity [8]: inactive
Activity [9]: inactive
Activity [23]: Active
Activity [24]: 20.7%
Activity [25]: inactive
viability at 250 µM [15]: 52.9%
Activity [26]: inactive
Activity [12]: inactive
